Measurements from different studies.
Protocols differ between the studies behind these lines.
Sample: plasma

OC[C@H]1O[C@@H](c2cc(Cc3ccc(C4CC4)cc3)c(Cl)c3c2CCO3)[C@H](O)[C@@H](O)[C@@H]1O — Cmax (human; oral, 0.3 mg, single dose, fed): 3.74 ng/mL
Cc1cc(-c2nccc3c2ccn3CC(=O)Nc2ccc(-c3cnccn3)cn2)ccn1 — Cmax (human; oral, 7 mg, single dose): 57.4 nM
COc1ccc2c(c1)CN(C(=O)CCN1CCC(Cc3ccccc3)CC1)CC[S@@+]2[O-] — Cmax (male human; intravenous, 0.01 mg/kg, healthy volunteers): 21.9 ng/mL
COc1ccc(-c2c(Nc3ccccn3)[nH]c3c(C4=CCCCC4)c(-c4ccccc4)nn3c2=O)cc1 — Cmax (human; oral, 100 mg once daily, multiple doses, patients): 3490 ng/mL
C=CC(=O)NC1CCN(c2ncc3ncnc(Nc4ccc(Oc5ccc6c(c5)ncn6C)c(C)c4)c3n2)CC1 — Cmax (male human; intravenous, 100 µg, single dose, healthy volunteers): 0.583 nM
O=C(COc1ccc(Cl)cc1)NC12CC(c3nnc([C@H]4C[C@@H](OC(F)(F)F)C4)o3)(C1)C2 — Cmax (human; oral, 260 mg, multiple doses, once daily, steady state, healthy volunteers): 18600 nM
N#Cc1cccc(-c2ccc3ncc(-c4cc(F)cc(F)c4)c(N4CCC(N)CC4)c3c2)c1O — Cmax (male human; oral, 20 mg, single dose): 162 ng/mL
CC(C)n1c(C2CCNCC2)nc2c([N+](=O)[O-])c(Br)c(Br)cc21 — Cmax (human; oral, 25 mg, patients): 8.77 ng/mL
CC(=O)N(C)[C@H]1CCN(C(=O)c2cnc3c(c2)C[C@](C)(c2ccc(F)cc2)N3)C1 — Cmax (male human; oral, 30 mg, multiple doses, once daily, steady state): 797 nM
